Source: PubChem BioAssay (several laboratories)
Shown is part of a subset that was picked to be rich in hits.
CHOP inhibitor – CHOP inhibition in unfolded protein response; actives 3.8% (n = 220,000); inhibition, % at 10 µM; CHO-K1 CHOP-promoter luciferase, tunicamycin-induced, 15-18 h;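 active = compounds that reduced the stress-induced luciferase reporter signal by more than about 70% of percent inhibition, limit read from the data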;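 also: 0% = tunicamycin plus vehicle and 100% = wells without tunicamycin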
TLR4-MyD88 BLA – blocks binding of human TLR4 to MyD88; inhibition, % at 8.4 µM; O00206+Q99836; HeLa CL3-4 TLR4/MyD88 BLA complementation, FRET ratio; actives 0.18% (n = 200,000); in the data active = inhibition above about 25%;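 also: 0% = vehicle and 100% = reference inhibitor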
XBP1 UPR activ – activators of adaptive arm of unfolded protein response (XBP1). CHO-XBP1 luciferase reporter, IRE1-XBP1 UPR activation, luminescence; percent of tunicamycin response, DMSO as zero. activation, % at 20 µM. actives 0.33% (n = 330,000);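 active = versus positive control, 20 µM dose yields 30% or more activation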;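 also: 100% = tunicamycin at 10 µg/mL and 0% = DMSO only wells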
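Material: CHO cell line with stable XBP1 luciferase reporter; schedule: 16-18 h cell attachment at 37 °C, then 6 h compound exposure; signal: glow luminescence from Steady-Glo reagent; medium: serum-containing F12 medium, 10% FBS; benchmarks: tunicamycin 10 µg/mL and vehicle-only wells; read-out: percent activation relative to tunicamycin reference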
TLR9-MyD88 inh – blocks human TLR9 binding to MyD88; Q9NR96+Q99836; CHO BLA complementation TLR9-MyD88, CCF4 FRET ratio; inhibition, % at 4.98 µM; actives 0.21% (n = 340,000);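 active = inhibition above the mean over all tested compounds plus 3 SD, cut at about 21% in these data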;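 also: 0% = DMSO only wells and 100% = clavulanate BLA inhibitor control wells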
NOD2 RIPK2 PPI – NOD2-RIPK2 protein interaction inhibition; AID 624267; CHO BLA complementation NOD2-RIPK2, CCF4 ratio; inhibition, % at 4.98 µM; actives 0.38% (n = 360,000); in the data active = inhibition above about 21%;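 also: 0% = vehicle only and 100% = reference blocker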
Target sequence (O43353 whole entry, looked up): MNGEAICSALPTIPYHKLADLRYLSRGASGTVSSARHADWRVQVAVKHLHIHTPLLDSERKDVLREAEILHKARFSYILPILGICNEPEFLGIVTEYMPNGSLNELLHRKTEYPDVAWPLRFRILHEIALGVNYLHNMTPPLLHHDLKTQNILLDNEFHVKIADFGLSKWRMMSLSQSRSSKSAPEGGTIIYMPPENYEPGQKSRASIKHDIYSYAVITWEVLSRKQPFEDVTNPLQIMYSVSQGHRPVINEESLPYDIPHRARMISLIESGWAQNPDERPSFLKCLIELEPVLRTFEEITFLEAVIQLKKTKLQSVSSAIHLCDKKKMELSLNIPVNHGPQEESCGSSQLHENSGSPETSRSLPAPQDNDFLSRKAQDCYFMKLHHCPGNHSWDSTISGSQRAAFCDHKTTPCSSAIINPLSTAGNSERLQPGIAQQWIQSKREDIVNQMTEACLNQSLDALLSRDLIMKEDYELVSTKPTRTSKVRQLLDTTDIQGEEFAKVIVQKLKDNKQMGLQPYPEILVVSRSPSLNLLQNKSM
CHOP UPR activ – apoptotic UPR (CHOP) activation; actives 0.34% (n = 330,000); CHO-CHOP luciferase reporter, luminescence; percent of tunicamycin response over DMSO baseline; activation, % at 10 µM;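 active = at 10 µM dose, activation of 40% or more, normalized to positive control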;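 also: 100% = tunicamycin at 10 µg/mL and 0% = DMSO alone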
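Test system: CHO CHOP reporter cells. Input: 500 CHO-CHOP cells per well. Medium: F12 with 10% FBS. Technique: luciferase luminescence. Measure: percent activation relative to tunicamycin control. Dosing: 10 µM compound, 0.5% DMSO. Timing: 16-18 h cell attachment, then 6 h compound exposure, 37 °C.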
An asterisk follows results filed as active; / = no result given.

SMILES	CHOP inhibitor	TLR4-MyD88 BLA	XBP1 UPR activ	TLR9-MyD88 inh	NOD2 RIPK2 PPI	CHOP UPR activ
Cc1cc(N=Cc2c(O)n(-c3ccc4c(c3)OCO4)c(=O)c3ccccc23)ccn1	94*	-2	-1	3	3	1
CCOC(=O)Cc1csc(NC(=O)NC2(C(F)(F)F)Oc3ccccc3O2)n1	92*	-7	11	1	-6	2
CCCCC(CC(O)COCC(C)C)C(=O)NN (stereo not given)	-22	12	-2	2	-2	1
COc1ccccc1/C=C/C=N/n1c(-c2ccc(C)cc2)n[nH]c1=S	5	-8	3	0	8	4
Cc1ccc(S(=O)(=O)N2CCC(C(=O)NCCN3CCOCC3)CC2)cc1	/	/	/	-10	-4	/
O=C(O)c1cc(N/N=C/c2ccc3c(c2)OCCO3)ccc1Cl	72*	0	/	-9	-2	/
O=S(Cc1ccc(Br)cc1)Cc1nnc(SCc2ccc(Cl)cc2)n1-c1ccccc1 (stereo not given)	85*	1	1	-1	6	11
CN(C)Cc1nc2ccccc2c(=O)n1CC#N	-30	-1	5	8	-1	1
O=C(O)c1ccc(N/N=C/c2ccc3c(c2)OCO3)cc1	93*	0	-10	/	-3	-9
CNC(=O)C[C@H]1C(=O)N(CCc2ccccc2)C[C@@H]1CSC	/	/	/	8	-6	/
Cc1c(OC(C)C(=O)NCC2CCC(C(=O)O)CC2)ccc2c(-c3ccccc3)cc(=O)oc12 (stereo not given)	/	/	-2	-7	5	-1
Cc1cc(C(=O)N/N=C/c2ccc([N+](=O)[O-])o2)c(C)o1	-13	/	-2	-6	4	2
COc1ccc(NC(=O)Cc2c(SC)c3ccccc3n2Cc2ccccc2)cc1	74*	-38	-1	-6	-6	-1
CC(C)(C)OC(=O)N1CCCN(C(c2ccnc3ccccc23)c2nnnn2-c2ccc3c(c2)OCCO3)CC1 (stereo not given)	/	/	/	/	-3	/
COc1ccc(-n2nnnc2C2c3ccccc3C(=O)N2C2CCN(Cc3ccccc3)CC2)cc1 (stereo not given)	/	/	/	/	-7	/
Cc1nc2ccc(NC(=O)C3(C)CCCN(C(C)C)C3)cc2o1 (stereo not given)	/	/	/	/	-5	/
O=C(Nc1ccc(F)cc1)C(c1ccncc1)N1CCN(C(=O)c2ccco2)CC1 (stereo not given)	/	/	/	/	-18	/
Cc1ccc(N(CC(O)Cn2c3ccccc3c3ccccc32)S(C)(=O)=O)c(C)c1 (stereo not given)	85*	0	-4	-4	-9	-2
O=C(Nc1ccc(N2CCCC2)c(S(=O)(=O)Nc2cccc(C(F)(F)F)c2)c1)c1cccs1	90*	-17	-3	-7	-4	-2
CCOC(=O)n1c(=O)n(Cc2ccc(Cl)c(Cl)c2)c2ccccc21	81*	8	-2	1	-8	0
Cc1ccccc1NC(=O)c1cc(C(=O)c2cc(Cl)ccc2O)cn(-c2ccccc2C)c1=O	70*	-6	3	-2	6	7
CCN(CC)c1ccc(N/C(N)=N/c2nc(C(F)(F)F)cc(=O)[nH]2)cc1	73*	3	4	5	-7	-1
Cc1cn([C@H]2C[C@H](O)[C@@H](CNS(=O)(=O)c3ccc(NS(=O)(=O)N(C)C)cc3)O2)c(=O)[nH]c1=O	/	/	/	0	5	/
Cc1ccc(/C(N)=N/OC(=O)COc2ccccc2Cl)cc1	70*	4	0	2	-6	4
CSc1nc(N)c(C#N)c(-c2ccc(Cl)cc2)c1C#N	36	-2	-1	5	4	-4
SMILES	CHOP inhibitor	TLR4-MyD88 BLA	XBP1 UPR activ	TLR9-MyD88 inh	NOD2 RIPK2 PPI	CHOP UPR activ
O=C(O)CCN1C(=O)/C(=C\c2ccc(-c3nc4ccccc4s3)o2)SC1=S	74*	5	5	10	-3	3
CCCC(=O)n1nc(-c2ccc(Cl)cc2)nc1SC	78*	-7	5	1	-9	5
COc1ccc(Cl)cc1Nc1nc(NCCO)nc(N2CCCCC2)n1	/	/	3	9	5	2
CC(C)NC(=O)c1cc(C2CCCCN2S(=O)(=O)c2ccc(F)cc2F)on1 (stereo not given)	/	/	/	/	6	/
Cc1cc(=O)n2nc(-c3ccc(C(F)(F)F)cc3)sc2n1	75*	6	-1	-5	-3	1
O=S(=O)(NC1CC1)c1ccc(S(=O)(=O)N2CCCc3ccccc32)cc1	73*	-10	-1	-4	6	-2
CC(C)c1cccc(-c2csc(C(C)(O)c3ccccc3)n2)c1 (stereo not given)	/	/	/	/	1	/
NS(=O)(=O)c1ccc(N=Nc2ccc(O)c3ncccc23)cc1	/	/	3	2	-4	21
C[C@@H](CO)NC(=O)c1[nH]cnc1C(=O)Nc1cccc(Cl)c1	/	/	/	16	-3	/
Cc1ccc2nc(NC(=O)CSCC(=O)OCC(=O)c3ccccc3)sc2c1	71*	-8	/	-3	-8	/
CC1=C(C(=O)OCc2ccccc2)C(c2cccnc2)c2c(n(C)c(=O)n(C)c2=O)N1 (stereo not given)	85*	-6	0	-7	-13	-1
COc1cccc(N=c2oc3ccc(OC)cc3cc2-c2nc3ccccc3[nH]2)c1	-20	1	2	15	6	6
Clc1ccc(CSc2nnc(CNc3cccc(Cl)c3)o2)cc1	93*	13	-1	-3	-5	-3
CCc1nc2c(OCCOc3ccc(F)cc3)cccn2c1N(C=O)Cc1ccc(OC)cc1	/	/	/	/	-8	/
CCOC(=O)c1nn(C)c(=S)n(C)c1=O	/	/	/	-1	-14	/
Cc1ccccc1NC(=O)C(C)OC(=O)c1ccccc1C(=O)N(C)c1ccccc1 (stereo not given)	/	/	-4	7	1	0
Cc1c(N(C)S(=O)(=O)c2cccc(C(=O)NCc3cccnc3)c2)c(=O)n(-c2ccccc2)n1C	/	/	/	-2	-6	/
CCOc1ccc(N(CC(=O)Nc2cccc(OC)c2)S(=O)(=O)c2c(C)noc2C)cc1	61	-11	-5	-11	0	0
Cc1ccc(-n2c(SCC(=O)Nc3nccs3)nc3c(c2=O)SCC3)cc1	24	5	9	-4	-9	2
O=C(COc1ccc(Cl)c2cccnc12)N1CCOCC1	/	/	-2	-5	0	0
O=C(Nc1ccc([N+](=O)[O-])cc1)Nc1ccc(N2CCOCC2)c2nonc12	76*	-8	10	15	-9	-2
O=C(Nc1nnc(-c2cccs2)o1)c1cccc(Oc2ccccc2)c1	84*	-8	1	11	3	4
Cc1ccc2c(c1)SC1=NC(c3ccccc3)(C(F)(F)F)NC(=O)N12 (stereo not given)	70*	-7	-1	/	/	-1
